Assay results from different studies.
Compare with care: the assays were run in different laboratories.
Target: Ribosomal protein S6 kinase beta-1 (RPS6KB1, Homo sapiens, UniProt P23443)

Structure (SMILES) | observed | method | tested at | remaining binding
CN(CCCC(F)(F)F)c1nccc(-c2cnn3ncccc23)n1 | binding |  | 1 µM | 100%
c1cncc(-c2cccc(Nc3nccc(NC4CCCCC4)n3)c2)c1 | binding | competition with immobilised ligand | 10 µM | 64%
CN(C)C(=O)Cn1cc(-c2nc([C@@](C)(c3ccc(-c4cnc(N)nc4)cc3)C3CC3)no2)cn1 | cell-free assay | competition with immobilised ligand | 1 µM | 83%
N[C@@H]1CCN(c2nccc(-c3cnn4ncccc34)n2)C1 | binding |  | 1 µM | 100%
Nc1ncc2c(n1)-c1c([nH]c3ccc(C#CC4CC4)cc13)CCCC2 | binding | competition with immobilised ligand | 1 µM | 72%
CNC(=O)[C@@H]1CC[C@@H](n2c(-c3ccc4cnccc4c3)nc3ccc(C(=O)NCc4cccc(C(N)=O)c4)cc32)C1 | binding | competition with immobilised ligand | 1 µM | 87%
C=CC(=O)N1CCC(C(=O)NCC(=O)N2CCN(c3nc(-c4cnc(N)nc4C(F)F)nc(N4CCOCC4)n3)CC2)CC1 | binding | competition with immobilised ligand | 1 µM | 56%
CC1CCCN1c1nccc(-c2cnn3ncccc23)n1 (centres unmarked) | binding |  | 1 µM | 100%
O=C(NCCCN1CCOCC1)c1ccc(Nc2ncc(Cl)c(-c3ccc(Cl)s3)n2)cc1 | binding | competition with immobilised ligand | 1 µM | 38%
C[C@@H]1CCN(c2nccc(-c3cnn4ncccc34)n2)C1 | binding |  | 1 µM | 87%
Cc1c(C(=O)O)cc(-c2ccc(C3CCNCC3)cc2)c2ccc(-c3ccc(C(F)(F)F)cc3)cc12 | binding | competition with immobilised ligand | 1 µM | 100%
O=C(c1ccc(Nc2nccc(-c3cc4ccccc4s3)n2)cc1)N1CCC(N2CCCC2)CC1 | binding | competition with immobilised ligand | 1 µM | 79%
C[C@@H](c1cccc(C#N)c1)n1cc(Cl)cc(C(N)=O)c1=N | cell-free assay | competition with immobilised ligand | 1 µM | 100%
F[C@@H]1CCN(c2nccc(-c3cnn4ncccc34)n2)C1 | binding |  | 1 µM | 100%
CNC(=O)c1ccc(Nc2ncc(C(F)(F)F)c(NCc3nccnc3N(C)S(C)(=O)=O)n2)cc1 | cell-free assay | competition with immobilised ligand | 0.1 µM | 96%
O=C(NCCCN1CCOCC1)c1ccc(Nc2nccc(-c3cc4ccccc4s3)n2)cc1 | binding | competition with immobilised ligand | 1 µM | 92%
CCC(=N\O)/C(C)=C/c1ccc(F)cc1 | cell-free assay | competition with immobilised ligand | 1 µM | 66%
O=C(NCC1CCOCC1)c1n[nH]cc1NC(=O)c1c(F)cccc1F | binding | competition with immobilised ligand | 1 µM | 87%
CN(c1nccc(-c2cnn3ncccc23)n1)C1CC1 | binding |  | 1 µM | 100%
O=C(NC[C@@H]1[C@H]2CN(C(=O)OCc3cc(C(F)(F)F)cc(C(F)(F)F)c3)C[C@@H]12)c1ccc2[nH]nnc2c1 | cell-free assay | competition with immobilised ligand | 1 µM | 86%
